Data: ChEMBL document CHEMBL3763099, “Synthesis and evaluation of 1,7-diheteroarylhepta-1,4,6-trien-3-ones as curcumin-based anticancer agents” (Eur J Med Chem, 2016)

How the values were obtained:
Type in all cases: functional
LNCaP [1] = assay: Cytotoxicity against human LNCAP cells assessed as inhibition of cell viability at 10 uM after 3 days by trypan blue dye exclusion assay; conditions: 72 h
Procedure, shortened: (§1)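 Viable cells were counted by trypan blue exclusion on an automated analyzer. Viability was taken as treated/vehicle viable cell count. The inhibitory rate is the control percentage viability minus the treated percentage viability. Variation between replicate experiments was at most 5%.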

[2] = Cytotoxicity against human DU145 cells assessed as inhibition of cell viability at 1 uM after 3 days by trypan blue dye exclusion assay; conditions: DU-145, 72 h; procedure, shortened: as §1
[3] = Cytotoxicity against human DU145 cells assessed as inhibition of cell viability at 10 uM after 3 days by trypan blue dye exclusion assay; conditions: DU-145, 72 h; procedure, shortened: as §1
HeLa [4] = assay: Cytotoxicity against human HeLa cells assessed as inhibition of cell viability at 1 uM after 3 days by trypan blue dye exclusion assay; conditions: 72 h; procedure, shortened: as §1
[5] = Cytotoxicity against human PC3 cells assessed as inhibition of cell viability at 1 uM after 3 days by trypan blue dye exclusion assay; conditions: PC-3, 72 h; procedure, shortened: as §1
HeLa [6] = assay: Cytotoxicity against human HeLa cells assessed as inhibition of cell viability at 10 uM after 3 days by trypan blue dye exclusion assay; conditions: 72 h; procedure, shortened: as §1
LNCaP [7] = assay: Cytotoxicity against human LNCAP cells assessed as inhibition of cell viability at 1 uM after 3 days by trypan blue dye exclusion assay; conditions: 72 h; procedure, shortened: as §1
[8] = Cytotoxicity against human PC3 cells assessed as inhibition of cell viability at 10 uM after 3 days by trypan blue dye exclusion assay; conditions: PC-3, 72 h; procedure, shortened: as §1

`Cn1ccnc1/C=C/C=C/C(=O)/C=C/c1nccn1C` showed an inhibition at 10 µM (LNCaP [1]) of 55%, an inhibition at 1 µM [2] of 21% and an inhibition at 10 µM [3] of 66%. It also gave an inhibition at 1 µM (HeLa [4]) of 18%, an inhibition at 1 µM [5] of 35% and an inhibition at 10 µM (HeLa [6]) of 93%. For the same molecule, the inhibition at 1 µM (LNCaP [7]) was 41% and the inhibition at 10 µM [8] was 83%.

Work on `Cc1csc(/C=C/C=C/C(=O)/C=C/c2nc(C)cs2)n1` yielded an inhibition at 10 µM (LNCaP [1]) of 57%, an inhibition at 1 µM [2] of 8% and an inhibition at 10 µM [3] of 46%. The inhibition at 1 µM (HeLa [4]) was 20%, the inhibition at 1 µM [5] was 25% and the inhibition at 10 µM (HeLa [6]) was 96%. The inhibition at 1 µM (LNCaP [7]) was 21% and the inhibition at 10 µM [8] was 86%.

`O=C(/C=C/C=C/c1ccncc1F)/C=C/c1ccncc1F` showed an inhibition at 10 µM (LNCaP [1]) of 66%, an inhibition at 1 µM [2] of 36% and an inhibition at 10 µM [3] of 81%. The inhibition at 1 µM (HeLa [4]) was 26%, the inhibition at 1 µM [5] was 19% and the inhibition at 10 µM (HeLa [6]) was 94%. The inhibition at 1 µM (LNCaP [7]) was 31% and the inhibition at 10 µM [8] was 84%.

Work on `CC(C)CCn1c(/C=C/C=C/C(=O)/C=C/c2nc3ccccc3n2CCC(C)C)nc2ccccc21` yielded an inhibition at 10 µM (LNCaP [1]) of 60%, an inhibition at 1 µM [2] of 21% and an inhibition at 10 µM [3] of 97%. It also gave an inhibition at 1 µM (HeLa [4]) of 53%, an inhibition at 1 µM [5] of 58% and an inhibition at 10 µM (HeLa [6]) of 97%. It also gave an inhibition at 1 µM (LNCaP [7]) of 15% and an inhibition at 10 µM [8] of 93%.

`Cc1nc(C(F)(F)F)c(/C=C/C=C/C(=O)/C=C/c2sc(C)nc2C(F)(F)F)s1` showed an inhibition at 10 µM (LNCaP [1]) of 92%, an inhibition at 1 µM [2] of 13% and an inhibition at 10 µM [3] of 80%. For the same molecule, the inhibition at 1 µM (HeLa [4]) was 12%, the inhibition at 1 µM [5] was 24% and the inhibition at 10 µM (HeLa [6]) was 96%. The inhibition at 1 µM (LNCaP [7]) was 37% and the inhibition at 10 µM [8] was 88%.

Work on `CCCCCCCn1ccnc1/C=C/C=C/C(=O)/C=C/c1nccn1CCCCCCC` yielded an inhibition at 10 µM (LNCaP [1]) of 70%, an inhibition at 1 µM [2] of 25% and an inhibition at 10 µM [3] of 93%. It also gave an inhibition at 1 µM (HeLa [4]) of 13%, an inhibition at 1 µM [5] of 28% and an inhibition at 10 µM (HeLa [6]) of 99%. The inhibition at 1 µM (LNCaP [7]) was 12% and the inhibition at 10 µM [8] was 92%.

With `CCCCCCn1ccnc1/C=C/C=C/C(=O)/C=C/c1nccn1CCCCCC` the inhibition at 10 µM (LNCaP [1]) was 76%, the inhibition at 1 µM [2] was 34% and the inhibition at 10 µM [3] was 86%. It also gave an inhibition at 1 µM (HeLa [4]) of 32%, an inhibition at 1 µM [5] of 11% and an inhibition at 10 µM (HeLa [6]) of 98%. For the same molecule, the inhibition at 1 µM (LNCaP [7]) was 31% and the inhibition at 10 µM [8] was 85%.

`Cc1cc(/C=C/C=C/C(=O)/C=C/c2cc(C)on2)no1` gave an inhibition at 10 µM (LNCaP [1]) of 70%, an inhibition at 1 µM [2] of 25% and an inhibition at 10 µM [3] of 79%. For the same molecule, the inhibition at 1 µM (HeLa [4]) was 17%, the inhibition at 1 µM [5] was 25% and the inhibition at 10 µM (HeLa [6]) was 97%. It also gave an inhibition at 1 µM (LNCaP [7]) of 13% and an inhibition at 10 µM [8] of 88%.

With `O=C(/C=C/C=C/c1ccccn1)/C=C/c1ccccn1` the inhibition at 10 µM (LNCaP [1]) was 7.2%, the inhibition at 1 µM [2] was 11% and the inhibition at 10 µM [3] was 37%. For the same molecule, the inhibition at 1 µM (HeLa [4]) was 21%, the inhibition at 1 µM [5] was 17% and the inhibition at 10 µM (HeLa [6]) was 24%. It also gave an inhibition at 1 µM (LNCaP [7]) of 0% and an inhibition at 10 µM [8] of 20%.

Work on `CCCn1ccnc1/C=C/C=C/C(=O)/C=C/c1nccn1CCC` yielded an inhibition at 10 µM (LNCaP [1]) of 95%, an inhibition at 1 µM [2] of 25% and an inhibition at 10 µM [3] of 84%. It also gave an inhibition at 1 µM (HeLa [4]) of 34%, an inhibition at 1 µM [5] of 23% and an inhibition at 10 µM (HeLa [6]) of 98%. The inhibition at 1 µM (LNCaP [7]) was 38% and the inhibition at 10 µM [8] was 91%.

`COc1cc(/C=C/C(=O)CC(=O)/C=C/c2ccc(O)c(OC)c2)ccc1O` [CURCUMIN] gave an inhibition at 10 µM (LNCaP [1]) of 66%, an inhibition at 1 µM [2] of 7% and an inhibition at 10 µM [3] of 59%. The inhibition at 1 µM (HeLa [4]) was 14%, the inhibition at 1 µM [5] was 2.5% and the inhibition at 10 µM (HeLa [6]) was 50%. For the same molecule, the inhibition at 1 µM (LNCaP [7]) was 29% and the inhibition at 10 µM [8] was 55%.

`CC(C)CCn1ccnc1/C=C/C=C/C(=O)/C=C/c1nccn1CCC(C)C` gave an inhibition at 10 µM (LNCaP [1]) of 75%, an inhibition at 1 µM [2] of 32% and an inhibition at 10 µM [3] of 88%. The inhibition at 1 µM (HeLa [4]) was 31%, the inhibition at 1 µM [5] was 32% and the inhibition at 10 µM (HeLa [6]) was 95%. It also gave an inhibition at 1 µM (LNCaP [7]) of 33% and an inhibition at 10 µM [8] of 89%.

For `O=C(/C=C/C=C/c1nccs1)/C=C/c1nccs1`, the inhibition at 10 µM (LNCaP [1]) was 80%, the inhibition at 1 µM [2] was 2% and the inhibition at 10 µM [3] was 65%. It also gave an inhibition at 1 µM (HeLa [4]) of 11%, an inhibition at 1 µM [5] of 28% and an inhibition at 10 µM (HeLa [6]) of 94%. For the same molecule, the inhibition at 1 µM (LNCaP [7]) was 28% and the inhibition at 10 µM [8] was 86%.

With `CC(C)=CCn1ccnc1/C=C/C=C/C(=O)/C=C/c1nccn1CC=C(C)C` the inhibition at 10 µM (LNCaP [1]) was 70%, the inhibition at 1 µM [2] was 0% and the inhibition at 10 µM [3] was 75%. It also gave an inhibition at 1 µM (HeLa [4]) of 66%, an inhibition at 1 µM [5] of 35% and an inhibition at 10 µM (HeLa [6]) of 94%. For the same molecule, the inhibition at 1 µM (LNCaP [7]) was 38% and the inhibition at 10 µM [8] was 87%.

`Cn1cc(Br)c(/C=C/C=C/C(=O)/C=C/c2nn(C)cc2Br)n1` showed an inhibition at 10 µM (LNCaP [1]) of 63%, an inhibition at 1 µM [2] of 42% and an inhibition at 10 µM [3] of 86%. The inhibition at 1 µM (HeLa [4]) was 52%, the inhibition at 1 µM [5] was 25% and the inhibition at 10 µM (HeLa [6]) was 95%. It also gave an inhibition at 1 µM (LNCaP [7]) of 38% and an inhibition at 10 µM [8] of 91%.

Molecule `CCCCn1ccnc1/C=C/C=C/C(=O)/C=C/c1nccn1CCCC` has an inhibition at 10 µM (LNCaP [1]) of 92%, an inhibition at 1 µM [2] of 35% and an inhibition at 10 µM [3] of 91%. The inhibition at 1 µM (HeLa [4]) was 44%, the inhibition at 1 µM [5] was 33% and the inhibition at 10 µM (HeLa [6]) was 92%. It also gave an inhibition at 1 µM (LNCaP [7]) of 47% and an inhibition at 10 µM [8] of 87%.

Work on `CCn1ccnc1/C=C/C=C/C(=O)/C=C/c1nccn1CC` yielded an inhibition at 10 µM (LNCaP [1]) of 62%, an inhibition at 1 µM [2] of 34% and an inhibition at 10 µM [3] of 84%. The inhibition at 1 µM (HeLa [4]) was 43%, the inhibition at 1 µM [5] was 32% and the inhibition at 10 µM (HeLa [6]) was 98%. It also gave an inhibition at 1 µM (LNCaP [7]) of 23% and an inhibition at 10 µM [8] of 85%.

`O=C(/C=C/C=C/c1cccnc1)/C=C/c1cccnc1` showed an inhibition at 10 µM (LNCaP [1]) of 61%, an inhibition at 1 µM [2] of 24% and an inhibition at 10 µM [3] of 87%. For the same molecule, the inhibition at 1 µM (HeLa [4]) was 20%, the inhibition at 1 µM [5] was 24% and the inhibition at 10 µM (HeLa [6]) was 97%. The inhibition at 1 µM (LNCaP [7]) was 2% and the inhibition at 10 µM [8] was 86%.

`O=C(/C=C/C=C/c1ccncc1)/C=C/c1ccncc1` showed an inhibition at 10 µM (LNCaP [1]) of 50%, an inhibition at 1 µM [2] of 60% and an inhibition at 10 µM [3] of 81%. For the same molecule, the inhibition at 1 µM (HeLa [4]) was 22%, the inhibition at 1 µM [5] was 33% and the inhibition at 10 µM (HeLa [6]) was 95%. It also gave an inhibition at 1 µM (LNCaP [7]) of 20% and an inhibition at 10 µM [8] of 84%.

`CCCCCn1ccnc1/C=C/C=C/C(=O)/C=C/c1nccn1CCCCC` gave an inhibition at 10 µM (LNCaP [1]) of 94%, an inhibition at 1 µM [2] of 43% and an inhibition at 10 µM [3] of 88%. It also gave an inhibition at 1 µM (HeLa [4]) of 39%, an inhibition at 1 µM [5] of 36% and an inhibition at 10 µM (HeLa [6]) of 95%. The inhibition at 1 µM (LNCaP [7]) was 44% and the inhibition at 10 µM [8] was 86%.

For `Cc1cccc(/C=C/C=C/C(=O)/C=C/c2cccc(C)n2)n1`, the inhibition at 10 µM (LNCaP [1]) was 57%, the inhibition at 1 µM [2] was 12% and the inhibition at 10 µM [3] was 75%. The inhibition at 1 µM (HeLa [4]) was 40%, the inhibition at 1 µM [5] was 35% and the inhibition at 10 µM (HeLa [6]) was 94%. The inhibition at 1 µM (LNCaP [7]) was 50% and the inhibition at 10 µM [8] was 91%.
